# Laboratory results published in ChEMBL document CHEMBL1140479, “NO donors. Part 16: investigations on structure-activity relationships of organic mononitrates reveal 2-nitrooxyethylammoniumnitrate as a high potent vasodilator” (Bioorg Med Chem Lett, 2007).
# Assay: Vasodilatory effect in pig pulmonary artery assessed as inhibition of PGF2-alpha-induced contraction
# Assay type: functional, tissue-based, Sus scrofa
# Conditions: for pD2: Sus scrofa
# Summary of the method: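 Porcine lungs from slaughterhouse; small pulmonary artery branches cut into rings (2–3 mm long, 1.5–2 mm diameter), tension measured in organ baths. Rings precontracted with PGF2α; test compounds added cumulatively at contraction plateau (up to 1 mM), DMSO as solvent. Endothelium checked by 10 nM bradykinin relaxation; denuded rings by gentle rubbing, pretreated with 0.2 mM L-NAME. Potency expressed as pD2.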
SMILES,EC50 [µM],pD2
O=[N+]([O-])OCc1ccccc1,0.412,6.34
CC(C)CO[N+](=O)[O-],87.7,4.01
COC(=O)CCO[N+](=O)[O-],1.03,5.99
O=[N+]([O-])OCCS(=O)(=O)O,33.5,4.48
O=[N+]([O-])OCC(CO)(CO)CO [PENTAERYTHRITYL MONONITRATE],72.5,4.14
CC(O[N+](=O)[O-])C(=O)c1ccccc1 (stereo unspecified),1.54,5.81
O=[N+]([O-])OC1COC2C(O)COC12 (stereo unspecified),33.2,4.48
CC(C)(CO[N+](=O)[O-])C(=O)O,14.7,4.83
NCCO[N+](=O)[O-] [AMINOETHYL NITRATE],0.0315,7.5
O=C(O)CCO[N+](=O)[O-],9.56,5.02
O=[N+]([O-])OCC(CO[N+](=O)[O-])O[N+](=O)[O-] [NITROGLYCERIN],0.0356,7.44
CCCCO[N+](=O)[O-],141,3.85
O=[N+]([O-])O[C@H]1CO[C@H]2[C@@H]1OC[C@H]2O[N+](=O)[O-] [ISOSORBIDE DINITRATE],0.424,6.37
